The source of these data is ChEMBL document CHEMBL3804777, “Identification and Preclinical Pharmacology of BMS-986104: A Differentiated S1P1 Receptor Modulator in Clinical Trials” (ACS Med Chem Lett, 2016).

The source made the active and inactive calls. The calls are words filed in the database; no cut-off is given here.

Data set [1] has as its system Mus musculus. Kind of data set: Reduction of blood lymphocyte level in BALB/c mouse at 1 mg/kg administered through oral gavage after 24 hrs by hematology analysis. Type of data set: functional. Also noted: scale not given: the % may be the effect or the level left. In a few lines: (§1)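 Mice given a single oral 1 mg/kg dose; circulating lymphocytes counted 24 h later as the pharmacodynamic marker.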

Data set [2] is described as follows: Drug metabolism in BALB/c mouse whole blood assessed as whole blood phosphate area ratio at 10 uM after 4 hrs by LC/MS/MS analysis. In kind it is ADME, tissue-based. In a few lines:
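Mouse whole blood incubated with the amino-alcohol prodrug; phosphorylated product measured by LC/MS/MS after 4 h to give the relative extent of phosphate ester formation.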

In data set [3] the test system is Blood. In words: Drug metabolism in BALB/c mouse blood assessed as formation of phosphate ester metabolite at 10 mg/kg administered through oral gavage after 4 hrs by LC/MS/MS analysis. Type of data set: ADME, organism-based. The conditions noted are these: in vivo. In a few lines: (§2)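 Mouse PK study: alcohol prodrug given orally at 10 mg/kg, and formation of the phosphate metabolite in blood measured.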

Data set [4] has as its system Blood. In words: Drug metabolism in BALB/c mouse blood assessed as formation of phosphate ester metabolite at 10 mg/kg administered through oral gavage after 24 hrs by LC/MS/MS analysis. In kind it is ADME, organism-based. To be noted: in vivo. The essentials:
as §2

Data set [5] relates to Blood. In words: Drug metabolism in BALB/c mouse blood assessed as formation of phosphate metabolite at 1 mg/kg administered through oral gavage after 24 hrs by LC/MS/MS analysis. In kind it is ADME, organism-based. To be noted: in vivo. In a few lines: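 Single oral 1 mg/kg dose in mice; phosphate level in blood determined at 24 h postdose.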
Data set [6] deals with Mus musculus. In words: Reduction in blood lymphocyte level in BALB/c mouse at 1 mg/kg, po after 24 hrs by hematology analysis. Type of data set: functional, organism-based. The essentials: as §1

Regarding `CCCCCCC1CCc2cc(C3CCC(N)(CO)C3)ccc2C1` (stereo in doubt; 3a), the Activity in data set [1] amounted to 12%. Moreover, the Ratio in data set [2] came to 0.07. Further, the results for the Drug metabolism in data set [3] and in data set [4] were less than 9.8 nM and 14 nM, respectively.
Take `CCCCCCC1CCc2cc(C3CCC(N)(CO)C3)ccc2C1` (stereo in doubt; 3h): the Activity in data set [1] amounted to 60%. The Ratio in data set [2] was 0.17.
Consider `CCCCCCC1CCc2cc(C3CCC(N)(CO)C3)ccc2C1` (stereo in doubt; 3g), for which the Ratio in data set [2] was 0.02.
For the compound `CCCCCCC1CCc2cc(C3CCC(N)(CO)C3)ccc2C1` (stereo in doubt; 3e), the Ratio in data set [2] is given as 0.03.
`CCCCCCC1CCc2cc(C3CCC(N)(CO)C3)ccc2C1` (stereo in doubt; 3c): the Activity in data set [1] stood at 18%. Besides, the Ratio in data set [2] turned out to be 0.14. For the same compound, the figures for the Drug metabolism in data set [3] and in data set [4] were 12 nM and 46 nM, respectively.
In data set [1], `CCCCCCC1CCc2cc(C3CCC(N)(CO)C3)ccc2C1` (stereo in doubt; 3f) yielded an Activity of 80%. Further, the Ratio in data set [2] is recorded as 0.6.
For `CCCCCCC1CCc2cc(C3CCC(N)(CO)C3)ccc2C1` (stereo in doubt; 3b) [listing 1 of 2 here], the Drug metabolism in data set [5] came to 47 nM; in data set [3] it was 67 nM; in data set [4], 475 nM. The same compound came in with an Activity in data set [1] of 90%. Further, the Ratio in data set [2] is reported as 1.6.
For `CCCCCCC1CCc2cc(C3CCC(N)(CO)C3)ccc2C1` (stereo in doubt; 3b) [listing 2 of 2 here], the result in data set [6] was Active.
